Source: ChEMBL document CHEMBL4689842, “EUbOPEN Chemogenomics Library wave 1” (2021)

Tested on: U2OS
Experiment: Multiplex assay against U2OS
Assay type: toxicity, cell-based
Details: human
Procedure, shortened: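 With compound added, live cells were imaged on a CQ1 microscope at 37°C and 5% CO2; staining with Hoechst33342, BioTracker Green Microtubule Cytoskeleton Dye, MitoTracker Red and Annexin V Alexa Fluor 680 had been done at seeding. The CellPathfinder machine-learning gating scheme split cells into Hoechst high-intensity objects or normal cells, normal cells into healthy, pyknosed or fragmented nuclei, and pyknosed cells into mitotic or apoptotic. The tubulin, mitochondrial-mass and membrane-permeability phenotypes are per cents of healthy-nucleus cells.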

[1] = 12 h, 1 µM, compound concentration 1 uM, replicate 1
[2] = 12 h, 1 µM, compound concentration 1 uM, replicate 2
[3] = 12 h, 10 µM, compound concentration 10 uM, replicate 1
[4] = 12 h, 10 µM, compound concentration 10 uM, replicate 2
[5] = 24 h, 1 µM, compound concentration 1 uM, replicate 1
[6] = 24 h, 1 µM, compound concentration 1 uM, replicate 2
[7] = 24 h, 10 µM, compound concentration 10 uM, replicate 1
[8] = 24 h, 10 µM, compound concentration 10 uM, replicate 2
[9] = 48 h, 1 µM, compound concentration 1 uM, replicate 1
[10] = 48 h, 1 µM, compound concentration 1 uM, replicate 2
[11] = 48 h, 10 µM, compound concentration 10 uM, replicate 1
[12] = 48 h, 10 µM, compound concentration 10 uM, replicate 2

Structure (SMILES): CN1CCC[C@@H]1CCO[C@](C)(c1ccccc1)c1ccc(Cl)cc1.O=C(O)/C=C/C(=O)O [CLEMASTINE FUMARATE]
- Population Apoptotic (%) [1]: 50%
- Population Fragmented Nuclei (%) [1]: 12%
- Population Healthy Nuclei (%) [1]: 72%
- Population Hoechst High Intensity Objects (%) [1]: 11%
- Population Membrane Permeable-Phenotype (%) [1]: 5%
- Population Mitochondria Different-Phenotype (%) [1]: 18%
- Population Mitotic Cells (%) [1]: 50%
- Population Normal (%) [1]: 88%
- Population Pyknosed Nuclei (%) [1]: 14%
- Population Tubulin-Different-Phenotype (%) [1]: 12%
- Total Cell Count [1]: 108
- Population Fragmented Nuclei (%) [2]: 15%
- Population Healthy Nuclei (%) [2]: 76%
- Population Hoechst High Intensity Objects (%) [2]: 1%
- Population Membrane Permeable-Phenotype (%) [2]: 3%
- Population Mitochondria Different-Phenotype (%) [2]: 6%
- Population Normal (%) [2]: 98%
- Population Pyknosed Nuclei (%) [2]: 7%
- Population Tubulin-Different-Phenotype (%) [2]: 3%
- Total Cell Count [2]: 78
- Population Apoptotic (%) [3]: 50%
- Population Fragmented Nuclei (%) [3]: 24%
- Population Hoechst High Intensity Objects (%) [3]: 18%
- Population Membrane Permeable-Phenotype (%) [3]: 13%
- Population Mitochondria Different-Phenotype (%) [3]: 97%
- Population Mitotic Cells (%) [3]: 50%
- Population Normal (%) [3]: 81%
- Population Pyknosed Nuclei (%) [3]: 34%
- Population Tubulin-Different-Phenotype (%) [3]: 83%
- Total Cell Count [3]: 127
- Population Apoptotic (%) [4]: 85%
- Population Fragmented Nuclei (%) [4]: 19%
- Population Healthy Nuclei (%) [4]: 41%
- Population Hoechst High Intensity Objects (%) [4]: 21%
- Population Membrane Permeable-Phenotype (%) [4]: 6%
- Population Mitochondria Different-Phenotype (%) [4]: 86%
- Population Mitotic Cells (%) [4]: 14%
- Population Normal (%) [4]: 78%
- Population Pyknosed Nuclei (%) [4]: 38%
- Population Tubulin-Different-Phenotype (%) [4]: 40%
- Total Cell Count [4]: 46
- Population Apoptotic (%) [5]: 55%
- Population Fragmented Nuclei (%) [5]: 7%
- Population Healthy Nuclei (%) [5]: 85%
- Population Hoechst High Intensity Objects (%) [5]: 6%
- Population Membrane Permeable-Phenotype (%) [5]: 5%
- Population Mitochondria Different-Phenotype (%) [5]: 9%
- Population Mitotic Cells (%) [5]: 44%
- Population Normal (%) [5]: 93%
- Population Pyknosed Nuclei (%) [5]: 7%
- Population Tubulin-Different-Phenotype (%) [5]: 13%
- Total Cell Count [5]: 135
- Population Apoptotic (%) [6]: 18%
- Population Fragmented Nuclei (%) [6]: 14%
- Population Healthy Nuclei (%) [6]: 70%
- Population Hoechst High Intensity Objects (%) [6]: 0%
- Population Mitochondria Different-Phenotype (%) [6]: 13%
- Population Mitotic Cells (%) [6]: 81%
- Population Normal (%) [6]: 99%
- Population Pyknosed Nuclei (%) [6]: 15%
- Population Tubulin-Different-Phenotype (%) [6]: 6%
- Total Cell Count [6]: 107
- Population Apoptotic (%) [7]: 64%
- Population Fragmented Nuclei (%) [7]: 33%
- Population Healthy Nuclei (%) [7]: 35%
- Population Hoechst High Intensity Objects (%) [7]: 10%
- Population Membrane Permeable-Phenotype (%) [7]: 21%
- Population Mitochondria Different-Phenotype (%) [7]: 100%
- Population Mitotic Cells (%) [7]: 35%
- Population Normal (%) [7]: 90%
- Population Pyknosed Nuclei (%) [7]: 31%
- Population Tubulin-Different-Phenotype (%) [7]: 68%
- Total Cell Count [7]: 120
- Population Apoptotic (%) [8]: 76%
- Population Fragmented Nuclei (%) [8]: 21%
- Population Healthy Nuclei (%) [8]: 36%
- Population Hoechst High Intensity Objects (%) [8]: 12%
- Population Membrane Permeable-Phenotype (%) [8]: 26%
- Population Mitochondria Different-Phenotype (%) [8]: 86%
- Population Mitotic Cells (%) [8]: 23%
- Population Normal (%) [8]: 87%
- Population Pyknosed Nuclei (%) [8]: 41%
- Population Tubulin-Different-Phenotype (%) [8]: 26%
- Total Cell Count [8]: 47
- Population Apoptotic (%) [9]: 38%
- Population Hoechst High Intensity Objects (%) [9]: 3%
- Population Membrane Permeable-Phenotype (%) [9]: 4%
- Population Mitochondria Different-Phenotype (%) [9]: 11%
- Population Mitotic Cells (%) [9]: 61%
- Population Normal (%) [9]: 96%
- Population Pyknosed Nuclei (%) [9]: 10%
- Population Tubulin-Different-Phenotype (%) [9]: 6%
- Total Cell Count [9]: 184
- Population Apoptotic (%) [10]: 31%
- Population Fragmented Nuclei (%) [10]: 5%
- Population Healthy Nuclei (%) [10]: 84%
- Population Hoechst High Intensity Objects (%) [10]: 1%
- Population Membrane Permeable-Phenotype (%) [10]: 5%
- Population Mitochondria Different-Phenotype (%) [10]: 13%
- Population Mitotic Cells (%) [10]: 68%
- Population Normal (%) [10]: 98%
- Population Pyknosed Nuclei (%) [10]: 9%
- Population Tubulin-Different-Phenotype (%) [10]: 15%
- Total Cell Count [10]: 164
- Population Apoptotic (%) [11]: 83%
- Population Fragmented Nuclei (%) [11]: 33%
- Population Healthy Nuclei (%) [11]: 25%
- Population Hoechst High Intensity Objects (%) [11]: 11%
- Population Membrane Permeable-Phenotype (%) [11]: 3%
- Population Mitochondria Different-Phenotype (%) [11]: 80%
- Population Mitotic Cells (%) [11]: 16%
- Population Normal (%) [11]: 88%
- Population Pyknosed Nuclei (%) [11]: 41%
- Population Tubulin-Different-Phenotype (%) [11]: 50%
- Total Cell Count [11]: 117
- Population Apoptotic (%) [12]: 54%
- Population Fragmented Nuclei (%) [12]: 25%
- Population Healthy Nuclei (%) [12]: 46%
- Population Hoechst High Intensity Objects (%) [12]: 15%
- Population Membrane Permeable-Phenotype (%) [12]: 44%
- Population Mitochondria Different-Phenotype (%) [12]: 72%
- Population Mitotic Cells (%) [12]: 45%
- Population Normal (%) [12]: 84%
- Population Pyknosed Nuclei (%) [12]: 28%
- Population Tubulin-Different-Phenotype (%) [12]: 55%
- Total Cell Count [12]: 46
